Screening results (PubChem)
Most compounds without a hit are left out; they make up all but 2.3% or so of the library.
TRPC6 activator – mouse TRPC6 channel activators, primary screen, cell-based, HEK293, membrane potential dye | HEK293-TRPC6 membrane potential dye fluorescence; stronger effect = higher value | B-score at 10 µM | hit rate 0.13% among 310,000 | AID 2550, 2010;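 active = B-score of the integrated fluorescence ratio above library mean plus 3 SD, and starting fluorescence ratio within library mean plus 5 SD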;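 note: higher score means more depolarization so channel activation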
CR mimetic SO – reduction of superoxide in aged yeast, primary screen, HTS | hit rate 0.18% among 330,000 | superoxide response (% of plate mean), % at 10 µM | AID 2690, 2010 | S. cerevisiae aged cells, superoxide DHE fluorescence; stronger effect = lower value;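 active = superoxide response under a set limit, about three screen SD below normal, cut at about 65% in these data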;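 note: yeast aged for seven days with compound at 30 °C before DHE staining; 100% = average MFI of all compound-treated wells on the plate with controls excluded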
TRPC4 PAM – positive allosteric modulators of TRPC4, primary screen, cell-based, mouse TRPC4beta, HEK293 mu-opioid, Fluo-4 calcium | Short transient receptor potential channel 4 (Mus musculus), Q9QUQ5 | DAMGO EC20, Fluo-4 Ca2+ flux; stronger effect = higher value | B-score at 10 µM | hit rate 0.42% among 310,000 | AID 2227, 2009;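 active = B-score of calcium response area above 5 SD of library B-scores, with initial fluorescence ratio within 5 SD of library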;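 note: B-score of integrated fluorescence ratio over time as area under calcium response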
Target sequence (Q9QUQ5 whole entry, looked up): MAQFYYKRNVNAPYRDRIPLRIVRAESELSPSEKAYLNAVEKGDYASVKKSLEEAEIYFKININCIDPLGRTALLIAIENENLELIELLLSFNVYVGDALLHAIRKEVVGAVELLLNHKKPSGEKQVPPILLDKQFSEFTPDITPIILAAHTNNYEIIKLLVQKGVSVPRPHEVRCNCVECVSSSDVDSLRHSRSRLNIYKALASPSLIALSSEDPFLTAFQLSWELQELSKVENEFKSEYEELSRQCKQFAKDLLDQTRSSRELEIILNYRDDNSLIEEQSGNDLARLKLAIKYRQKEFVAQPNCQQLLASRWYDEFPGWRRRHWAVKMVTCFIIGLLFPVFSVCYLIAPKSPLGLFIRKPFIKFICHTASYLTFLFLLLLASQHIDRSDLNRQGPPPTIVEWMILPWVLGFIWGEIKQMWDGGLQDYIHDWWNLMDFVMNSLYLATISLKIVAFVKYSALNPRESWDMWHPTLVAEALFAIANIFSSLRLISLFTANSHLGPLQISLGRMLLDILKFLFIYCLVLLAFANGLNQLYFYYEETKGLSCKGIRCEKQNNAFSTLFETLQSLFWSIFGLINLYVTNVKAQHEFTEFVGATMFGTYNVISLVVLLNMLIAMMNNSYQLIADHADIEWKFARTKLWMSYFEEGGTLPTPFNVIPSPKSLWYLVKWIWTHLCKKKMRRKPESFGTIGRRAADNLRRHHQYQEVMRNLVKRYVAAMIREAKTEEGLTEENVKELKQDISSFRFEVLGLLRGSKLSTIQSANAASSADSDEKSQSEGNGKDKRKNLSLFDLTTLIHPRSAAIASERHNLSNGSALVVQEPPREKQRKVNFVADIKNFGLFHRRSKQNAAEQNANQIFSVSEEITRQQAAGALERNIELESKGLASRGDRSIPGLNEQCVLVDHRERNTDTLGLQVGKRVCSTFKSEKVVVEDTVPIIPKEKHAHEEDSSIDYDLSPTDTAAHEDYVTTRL
TRPC6 inhibitor – mouse TRPC6 channel inhibitors, primary screen, cell-based, HEK293, membrane potential dye; hit rate 1.1% among 310,000; B-score at 10 µM; ACh-evoked depolarization; stronger effect = lower value;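 active = B-score under library mean minus 3 SD, initial fluorescence not abnormally high, positive integrated signal ratio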;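 note: B-score derived from integrated fluorescence ratio over the kinetic read; more negative B-score means stronger inhibition of depolarization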
TRPC4 agonist – activators of mouse TRPC4 channel, primary screen, Fluo4 calcium, HEK293 TRPC4beta/mu-opioid cells; Short transient receptor potential channel 4 (Mus musculus), Q9QUQ5; Fluo4 calcium fluorescence; stronger effect = higher value; B-score at 10 µM; hit rate 0.49% among 310,000; AID 2237, 2010;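 active = B-score above 5 SD of library B-scores, and initial fluorescence ratio not above library mean plus 5 SD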;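 note: positive B-score marks a calcium rise read as TRPC4 activation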
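Assay system: HEK293 stable line with TRPC4beta plus mu-opioid receptor. Times: dye 45 min RT, read 110 s. Measured by: kinetic Fluo4 calcium fluorescence. Measure: B score of integrated ratio. Controls: assay buffer as low control, maximal DAMGO as high control.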
TRPC4 inh – inhibitors of mouse TRPC4 channel, primary screen, Fluo4 calcium, HEK293 TRPC4beta/mu-opioid cells | Short transient receptor potential channel 4 (Mus musculus), Q9QUQ5 | DAMGO-evoked Fluo4 calcium flux; stronger effect = lower value | B-score at 10 µM | hit rate 0.39% among 300,000;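 active = B-score over 3 SD under the library average, no early fluorescence shift, positive overall ratio signal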
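Test system – stable TRPC4beta/mu-opioid receptor HEK293 cells · Probe or stimulus – DAMGO, a submaximal dose followed by a maximal one · Dosing – one concentration per compound · Signal – Fluo4 calcium fluorescence by kinetic imaging, 5 s 1 Hz baseline · Evaluation – per-well B score of integrated baseline-normalized Fluo4 ratio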
TRPC4 sel inh 2 – second check of whether TRPC6 inhibitors also affect mouse TRPC4; shares compounds with TRPC6 inhibitor; HEK293 TRPC4/MOR, membrane potential dye fluorescence; channel activated by saturating DAMGO dose; inhibition, % at 10 µM; hit rate 42% among 920; AID 2776;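 active = compounds whose fluorescence signal differed from control wells by over 3 SD, either direction, in both duplicate plates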
TRPC4 spec – mouse TRPC4 modulation by TRPC6 hits, confirmation, selectivity assay for TRPC6 inhibitor project, cell-based, HEK293 TRPC4/mu-opioid, membrane potential dye; hit rate 61% among 920; shares compounds with TRPC6 inhibitor; activity change, negative = inhibition, % at 10 µM; membrane potential fluorescence;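 active = rise or fall in signal beyond 3 SD of buffer-only wells in both replicate plates, either sign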;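 note: integrated kinetic ratio of fluorescence range over baseline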
HEK293 MPD ctr 2-1 – nonspecific membrane potential effects, parental HEK293, confirmation, counter-screen for TRPC6 inhibitor project, cell-based, second counter screen. shares compounds with TRPC6 inhibitor. parental HEK293 membrane potential dye fluorescence; maximal acetylcholine challenge after compound addition. signal change vs control, % at 10 µM. hit rate 31% among 920. AID 2779, 2010;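 active = membrane potential signal moving either way by over 3 SD of the maximum-effect control, in both duplicate plates, meaning non-specific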
HEK293 MPD ctr-1 – membrane potential modulation in parental HEK293, confirmation, counter-screen for TRPC6 inhibitor project, cell-based. parental HEK293 membrane potential dye fluorescence. hit rate 60% among 920. shares compounds with TRPC6 inhibitor. membrane potential signal change, % at 10 µM;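 active = membrane potential signal shifting up or down by more than 3 SD of buffer-only wells, on both duplicate plates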
HEK293 MPD ctr-2 – parental HEK293 membrane potential modulation, confirmation, counter-screen for TRPC6 modulator project, cell-based. shares compounds with TRPC6 inhibitor. membrane potential signal change, % at 10 µM. hit rate 51% among 2,400. membrane potential dye fluorescence;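 active = membrane potential signal moves up or down beyond 5 SD from buffer-only wells, on both duplicate plates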
HEK293 MPD ctr 2-2 – second check of TRPC6 modulator effects in parental HEK293 cells; shares compounds with TRPC6 inhibitor; membrane potential dye fluorescence; after compound, maximal acetylcholine stimulation; inhibition, % at 10 µM; hit rate 14% among 2,400;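 active = membrane potential signal drops by more than 5 SD from the mean control signal, in both duplicate plates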;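 note: plate controls were acetylcholine ECmax control wells for no effect and buffer only wells for full effect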
TRPC4/MOR mod – TRPC4 modulation by TRPC6 hit compounds, confirmation, selectivity assay for TRPC6 modulator project, cell-based, HEK293 TRPC4/mu-opioid, membrane potential dye, mouse; shares compounds with TRPC6 inhibitor; membrane potential fluorescence; percent change from control (negative = decrease, positive = increase), % at 10 µM; hit rate 69% among 2,400;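 active = membrane potential signal moved up or down beyond 5 SD of buffer control wells, in both duplicate plates, actives on both sides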;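 note: plate controls were assay buffer wells for no effect and DAMGO maximal-effect wells for full effect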
TRPC4/MOR inh 2 – mouse TRPC4 off-target activity of TRPC6 modulators, second screen. shares compounds with TRPC6 inhibitor. HEK293 TRPC4/mu-opioid, membrane potential dye fluorescence; stimulated with maximal-effect DAMGO. inhibition, % at 10 µM. hit rate 55% among 2,400. AID 488928;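 active = drop in membrane potential signal beyond 5 SD of the control wells in both duplicate plates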;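 note: TRPC4 counter screen for TRPC6 hits run under conditions tuned for TRPC6 not TRPC4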
TRPC6 block conf – mouse TRPC6 channel inhibitors, confirmation, HEK293 cells, membrane potential dye, duplicate; shares compounds with TRPC6 inhibitor; ACh-evoked depolarization; inhibition, % at 10 µM; hit rate 43% among 3,300; AID 488960, 2010;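 active = fluorescence ratio falls more than 5 SD below the full-stimulation control mean, in both duplicate runs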;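 note: integrated fluorescence ratio of peak minus minimum over baseline after agonist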
TRPC6 act conf – mouse TRPC6 channel activators, confirmation, HEK293 cells, membrane potential dye, duplicate | shares compounds with TRPC6 inhibitor | HEK293-TRPC6 membrane potential dye fluorescence, FDSS | activation, % at 10 µM | hit rate 11% among 2,800;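 active = ratio signal rise beyond 5 SD above unstimulated control wells' mean, seen in both duplicate runs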;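 note: plate controls were buffer EC0 wells for no effect and acetylcholine ECmax response for full effect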
Active calls of the source: *; i = inactive; . = no result given.

SMILES	TRPC6 activator	CR mimetic SO	TRPC4 PAM	TRPC6 inhibitor	TRPC4 agonist	TRPC4 inh	HEK293 MPD ctr-2	HEK293 MPD ctr 2-2	TRPC4/MOR mod	TRPC4/MOR inh 2	TRPC6 block conf	TRPC6 act conf	others
Cc1ccccc1C(=O)NCCSc1ccccc1	i	88.8	i	-7.47*	i	i	.	.	.	.	i	i	TRPC4 sel inh 2=i;TRPC4 spec=3.9%*;HEK293 MPD ctr 2-1=i;HEK293 MPD ctr-1=2.1%*
CCOC(=O)N1CCN(C(=O)CNC(=O)c2nn(-c3ccc(OC)cc3OC)c(=O)c3ccccc23)CC1	i	102.1	i	i	i	i	.	.	.	.	.	.
COc1cccc(OCc2cc(C(=O)N(Cc3ccccc3)CC3CC3)no2)c1	i	135.7	i	-5.16*	i	i	131.0%*	i	26.5%*	i	i	.
Clc1ccc2c(c1)C(N1CCNCC1)=Nc1ccccc1O2	i	111.3	i	-5.1*	i	i	i	i	8.0%*	48.0%*	i	i
CN1CCN(C(=O)CCN2C(=O)/C(=C\c3ccc(Cl)cc3Cl)SC2=S)CC1	i	86.0	i	i	i	i	.	.	.	.	.	.
CN1CCN(c2nc(-c3cccs3)nc3ccccc23)CC1	i	106.9	i	-8.25*	i	i	.	.	.	.	68.7%*	i	TRPC4 sel inh 2=32.5%*;TRPC4 spec=-28.1%*;HEK293 MPD ctr 2-1=i;HEK293 MPD ctr-1=-344.5%*
Cc1c(C(=O)N(C)Cc2ccccc2)oc2ccc(S(=O)(=O)N3CCCC3)cc12	i	71.5	i	i	i	i	.	.	.	.	.	.
